In ChEMBL document CHEMBL1144887, “Indanylidenes. 1. Design and synthesis of (E)-2-(4,6-difluoro-1-indanylidene)acetamide, a potent, centrally acting muscle relaxant with antiinflammatory and analgesic activity” (J Med Chem, 2003):

Columns and labels:
Format in all cases: functional
[1] = species on record: Mus musculus; test: Ratio of rotarod to Straub-tail activity, which indicates the dose exhibiting muscle relaxant activity versus that producing sedation.
How it was run: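 Ratio of rotorod ED50 (po) to Straub tail ED50 (po), both measured in mice with oral dosing. Indicates separation between the muscle-relaxant dose and the sedating dose.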

[2] = test system: Mus musculus; test: Sedation caused by oral administration was estimated using rotarod (RR) assay.
How it was run: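 Mouse rotorod test for sedation, oral dosing, generally at a minimum of three doses with N = 6 animals per dose group.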

[3] = test system: Mus musculus; test: (§1) Percent effect profile muscle relaxation at 100 mg/kg by intraperitoneal administration in mouse using Straub-tail (ST) assay; conditions: ip
How it was run: (§2)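 Mouse morphine-induced Straub tail assay, scoring inhibition of sacro-coccygeus dorsalis contraction. Single ip dose of 100 mg/kg; percent effect reported. Compounds above 50% inhibition were then tested orally.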

[4] = test system: Mus musculus; test: Effective dose required for muscle relaxation by oral administration in mouse using Straub-tail (ST) assay.
How it was run: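 Mouse morphine-induced Straub tail assay, scoring inhibition of sacro-coccygeus dorsalis contraction. Dosed ip or po, generally at a minimum of three doses with N = 6 animals per dose group.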

[5] = test system: Rattus norvegicus; test: Antiinflammatory activity in cells by Carrageenan pleurisy assay by oral administration at 20 mg/kg.
How it was run: (§3)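 Rat carrageenan pleurisy, 3 h. Single oral dose of 20 mg/kg, with separate read-outs for pleural cell counts and edema as percent inhibition. Each compound tested two or three times; average variation approximately 10%.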

[6] = test system: Rattus norvegicus; test: Antiinflammatory activity in edema by Carrageenan pleurisy assay by oral administration at 20 mg/kg.; how it was run: as §3
[7] = test system: Rattus norvegicus; test: Percent inhibition for analgesic activity by trypsin-induced hyperalgesia assay at 20 mg/kg by oral administration in rats.
How it was run: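 Rat trypsin-induced hyperalgesia (mild analgesia). Percent inhibition at a single oral dose of 20 mg/kg. Each compound tested two or three times; average variation approximately 5%.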

[8] = test system: Mus musculus; test: as §1; conditions: ip; how it was run: as §2; remark: listed apart in the source

Row | Compound | Ratio [1] | ED50 [2] [mg/kg] | inhibition in vivo at 100 mg/kg [3] [%] | ED50 [4] [mg/kg] | inhibition in vivo at 20 mg/kg [5] [%] | inhibition in vivo at 20 mg/kg [6] [%] | inhibition in vivo at 20 mg/kg [7] [%] | ED50 [8] [mg/kg] | inhibition in vivo at 100 mg/kg [8] [%]
1 | NC(=O)/C=C1\CCc2c1ccc(F)c2F | 1.1 | 50 | 100 | 45 | 77 | 82 | 41 |  | 
2 | O=C(/C=C1\CCc2ccc(F)cc21)NCC1CC1 |  |  | 50 |  | 0 | 21 |  |  | 
3 | CCN(C)C(=O)/C=C1\CCc2c(F)cc(F)cc21 | 1.3 | 73 | 100 | 56 |  |  |  |  | 
4 | CCN(C)C(=O)/C=C1\CCc2ccc(F)cc21 |  |  | 100 | 100 | 20 | 44 | 77 |  | 
5 | CON(C)C(=O)/C=C1\CCc2ccc(F)cc21 |  |  | 17 |  | 6 | 14 |  |  | 
6 | N#Cc1ccc2c(c1)/C(=C/C(N)=O)CC2 |  |  |  |  |  |  | 21 | 33 | 
7 | COc1ccc2c(c1)/C(=C/C(N)=O)CC2 |  |  |  |  | 1 | 3 |  |  | 0
8 | O=C(/C=C1\CCc2cc(F)c(F)cc21)NC1CC1 |  |  | 50 |  | 30 | 48 |  |  | 
9 | O=C(/C=C1/CCc2ccc(Cl)cc21)NC1CC1 |  |  |  |  |  |  |  |  | 0
10 | CNC(=O)/C=C1\CCc2cc(Cl)ccc21 |  |  | 50 |  | 40 | 44 | 25 |  | 
11 | O=C(/C=C1\CCc2ccc(Cl)cc21)NC1CC1 |  |  | 50 |  |  |  |  |  | 
12 | CNC(=O)/C=C1\CCc2ccc(Br)cc21 |  |  | 0 |  | 44 | 53 | 4 |  | 
13 | O=C(/C=C1\CCc2ccc(F)cc21)N1CCC1 |  |  | 33 |  | 14 | 0 | 7 |  | 
14 | O=C(/C=C1\CCc2ccc(F)cc21)N1CCCC1 |  |  | 33 |  | 10 | 18 | 10 |  | 
15 | O=C(/C=C1\CCc2ccc(Br)cc21)NC1CC1 |  |  | 33 |  | 29 | 4 |  |  | 
16 | COc1ccc2c(c1)CC/C2=C\C(N)=O |  |  | 17 |  | 18 | 25 | 13 |  | 

Row | Compound | Ratio [1] | ED50 [2] [mg/kg] | inhibition in vivo at 100 mg/kg [3] [%] | ED50 [4] [mg/kg] | inhibition in vivo at 20 mg/kg [5] [%] | inhibition in vivo at 20 mg/kg [6] [%] | inhibition in vivo at 20 mg/kg [7] [%] | ED50 [8] [mg/kg] | inhibition in vivo at 100 mg/kg [8] [%]
17 | O=C(/C=C1\CCc2c(F)ccc(F)c21)NC1CC1 | 0.03 | 2 | 100 | 59 |  |  | 2 |  | 
18 | CCNC(=O)/C=C1\CCc2c(F)cc(F)cc21 |  |  | 67 |  |  |  | 63 |  | 
19 | O=C(/C=C1\CCc2cc(F)cc(F)c21)NC1CC1 | 1.4 | 81 | 100 | 69 |  |  | 13 |  | 
20 | O=C(/C=C1\CCc2c(Cl)cccc21)NC1CC1 | 1.1 | 66 | 100 | 58 | 28 | 45 |  |  | 
21 | NC(=O)/C=C1\CCc2c(Cl)cccc21 |  |  | 67 |  | 35 | 58 | 29 |  | 
22 | O=C(/C=C1\CCc2c(F)cc(F)cc21)NC1CC1 | 1 | 62 | 100 | 62 | 38 | 28 |  |  | 
23 | O=C(/C=C1\CCc2cc(Cl)ccc21)NC1CC1 |  |  | 17 |  | 34 | 29 |  |  | 
24 | CNC(=O)/C=C1\CCc2ccc(Cl)cc21 |  |  | 16 |  | 0 | 25 | 17 |  | 
25 | CCCNC(=O)/C=C1\CCc2ccc(F)cc21 |  |  | 100 | > 100 | 0 | 36 | 11 |  | 
26 | O=C(/C=C1\CCc2ccc(F)cc21)NCCO |  |  | 50 |  | 42 | 78 | 33 |  | 
27 | NC(=O)/C=C1\CCc2ccc(Br)cc21 |  |  | 100 | 96 | 38 | 21 |  |  | 
28 | CCNC(=O)/C=C1\CCc2ccc(F)cc21 | 1.9 | 136 | 100 | 70 | 45 | 63 | 40 |  | 
29 | O=C(/C=C1\CCc2ccc(F)cc21)N1CCOCC1 |  |  | 100 | 90 | 7 | 31 |  |  | 
30 | O=C(/C=C1\CCc2ccc(F)cc21)NC1CC1 | 0.9 | 62 | 100 | 66 | 5 | 7 |  |  | 
31 | CC(C)NC(=O)/C=C1\CCc2c(F)cc(F)cc21 | 1.9 | 76 | 100 | 50 |  |  |  |  | 
